For series [1], the target named is T1, Cytosolic phospholipase A2 (Homo sapiens, UniProt P47712).
T1 sequence (P47712 whole entry): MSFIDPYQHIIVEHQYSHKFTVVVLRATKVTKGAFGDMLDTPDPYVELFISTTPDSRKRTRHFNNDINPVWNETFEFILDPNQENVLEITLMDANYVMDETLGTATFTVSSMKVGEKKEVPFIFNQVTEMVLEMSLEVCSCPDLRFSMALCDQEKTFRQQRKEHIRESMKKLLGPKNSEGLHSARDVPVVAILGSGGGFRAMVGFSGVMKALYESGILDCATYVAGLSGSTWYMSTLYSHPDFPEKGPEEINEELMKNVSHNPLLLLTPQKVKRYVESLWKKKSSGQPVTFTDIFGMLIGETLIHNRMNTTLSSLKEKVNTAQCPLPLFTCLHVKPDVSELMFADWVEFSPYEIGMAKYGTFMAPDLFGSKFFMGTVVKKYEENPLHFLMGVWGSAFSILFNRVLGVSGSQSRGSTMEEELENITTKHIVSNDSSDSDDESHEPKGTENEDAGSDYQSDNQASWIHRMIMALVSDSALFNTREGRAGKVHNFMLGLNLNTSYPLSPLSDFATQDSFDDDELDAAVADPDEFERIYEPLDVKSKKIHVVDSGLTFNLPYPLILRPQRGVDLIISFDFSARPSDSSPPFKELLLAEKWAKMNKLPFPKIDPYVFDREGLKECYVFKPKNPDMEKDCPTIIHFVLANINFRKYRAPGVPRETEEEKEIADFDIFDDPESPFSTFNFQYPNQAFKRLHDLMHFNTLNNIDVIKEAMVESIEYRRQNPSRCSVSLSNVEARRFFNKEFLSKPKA
As to the kind of experiment: Inhibition of cPLA2 in human platelets assessed as arachidonic acid release. The gist of the method: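 cPLA2α purified from human platelets; substrate covesicles of 1-stearoyl-2-arachidonoyl-sn-glycero-3-phosphocholine (SAPC) with 1,2-dioleoyl-sn-glycerol (DOG). Arachidonic acid released from SAPC after 60 min incubation quantified by reversed-phase HPLC, UV 200 nm; inhibition from release with vs without compound. IC50 values are means of at least two independent determinations.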

Series [2] concerns Liver microsomes. As to the kind of experiment: Metabolic stability in rat liver microsomes. In kind it is ADME, Microsome. Put shortly: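 Rat liver microsomes incubated aerobically with test compound, with and without NADPH, stopped after 30 min. Parent remaining in the NADPH incubation quantified by reversed-phase HPLC with UV detection against the NADPH-free reference incubation and given as percent remaining. Main metabolite structure confirmed by LC/MS. Mean of at least two independent determinations.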

Series [3] in a line: Thermodynamic solubility in sodium phosphate buffer at pH 7.4. In kind it is physicochemical. Put shortly: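 Thermodynamic method: solid compound suspended in sodium phosphate buffer pH 7.4, sonicated 10 min, then shaken 20 h at room temperature. Undissolved material removed by centrifugation, and dissolved concentration in the aqueous phase measured by HPLC.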

pIC50: −log10 of the molar value. ≈ marks a conversion by molar mass, not a printed value.

On to `CCCCCCCCc1ccc(OCC(=O)Cn2nnc3ccc(C(=O)O)cc32)cc1`, for which the pIC50 in series [1] is 7.80. In series [2], this molecule returned a Stability of 44%. This molecule showed a thermodynamic solubility in series [3] of 2 µg/mL (≈ 4.72 µM).
For `CCCCCCCCc1ccc(OCC(=O)Cn2ncc3cc(C(=O)O)ccc32)cc1`, in that order: 8.30, 64% and below 1 µg/mL.
On the same counts, the results for `CCCCCCCCc1ccc(OCC(=O)Cn2cnc3ccc(C(=O)O)cc32)cc1` are 7.07, 40% and 7 µg/mL (≈ 16.6 µM).
On to `CCCCCCCCc1ccc(OCC(=O)Cn2ncc3ccc(C(=O)O)cc32)cc1`, for which the pIC50 in series [1] was 7.59. In addition, in series [2], the Stability amounted to 36%. Also, the thermodynamic solubility in series [3] worked out at 5 µg/mL (≈ 11.8 µM).
On to `CCCCCCCCc1ccc(OCC(=O)Cn2cnc3cc(C(=O)O)ccc32)cc1`, for which, in series [1], the pIC50 was 6.82. Also, the Stability in series [2] is reported as 49%. In series [3], the thermodynamic solubility came out at 22 µg/mL (≈ 52.1 µM).
In the case of `CCCCCCCCc1ccc(OCC(=O)Cn2ccc3ccc(C(=O)O)cc32)cc1`, in series [2], the Stability was 39%. The molecule further gave a thermodynamic solubility in series [3] below 1 µg/mL.
Take `CCCCCCCCc1ccc(OCC(=O)Cn2nnc3cc(C(=O)O)ccc32)cc1`: the pIC50 in series [1] is 7.59. Besides, the Stability in series [2] is 43%. In addition, the solubility (thermodynamic) in series [3] was below 1 µg/mL.

In general, pIC50 refers to −log10 of the IC50, conventionally taken in molar units. One may read the solubility (thermodynamic) as the concentration in solution at equilibrium with solid.

Source of the values: ChEMBL document CHEMBL1154396, “1-(5-Carboxyindol-1-yl)propan-2-ones as inhibitors of human cytosolic phospholipase A2alpha: synthesis and properties of bioisosteric benzimidazole, benzotriazole and indazole analogues” (Bioorg Med Chem Lett, 2009).
